Measurements published in ChEMBL document CHEMBL1156112, “Discovery of 3-(1H-indol-3-yl)-4-[2-(4-methylpiperazin-1-yl)quinazolin-4-yl]pyrrole-2,5-dione (AEB071), a potent and selective inhibitor of protein kinase C isotypes” (J Med Chem, 2009).
One block for each compound: values may come before it. The source made the active and inactive calls. The calls are words filed in the database; no cut-off is given here.

Assays:
[1] = target: Protein kinase C beta type (Homo sapiens, UniProt P05771); test: Inhibition of PKCbeta1 by SPA
Protein kinase C beta type, sequence (P05771 whole entry): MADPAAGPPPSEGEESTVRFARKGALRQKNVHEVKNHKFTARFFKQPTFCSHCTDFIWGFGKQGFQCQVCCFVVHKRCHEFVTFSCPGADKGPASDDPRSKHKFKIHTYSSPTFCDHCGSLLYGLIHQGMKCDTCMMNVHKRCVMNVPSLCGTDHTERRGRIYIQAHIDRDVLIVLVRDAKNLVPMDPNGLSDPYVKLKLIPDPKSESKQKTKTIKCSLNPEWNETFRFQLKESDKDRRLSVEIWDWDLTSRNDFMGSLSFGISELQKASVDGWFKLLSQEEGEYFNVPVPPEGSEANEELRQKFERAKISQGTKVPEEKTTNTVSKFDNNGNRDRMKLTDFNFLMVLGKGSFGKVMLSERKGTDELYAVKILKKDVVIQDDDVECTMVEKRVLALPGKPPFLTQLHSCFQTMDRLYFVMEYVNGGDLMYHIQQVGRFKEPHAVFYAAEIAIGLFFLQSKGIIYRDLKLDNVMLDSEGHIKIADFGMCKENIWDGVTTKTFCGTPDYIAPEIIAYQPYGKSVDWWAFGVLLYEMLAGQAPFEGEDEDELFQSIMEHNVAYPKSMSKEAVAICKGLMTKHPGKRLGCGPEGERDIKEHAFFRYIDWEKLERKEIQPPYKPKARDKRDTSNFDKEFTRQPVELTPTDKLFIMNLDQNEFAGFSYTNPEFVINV

[2] = target: Protein kinase C delta type (Homo sapiens, UniProt Q05655); test: Inhibition of PKCdelta by SPA
Protein kinase C delta type, sequence (Q05655 whole entry): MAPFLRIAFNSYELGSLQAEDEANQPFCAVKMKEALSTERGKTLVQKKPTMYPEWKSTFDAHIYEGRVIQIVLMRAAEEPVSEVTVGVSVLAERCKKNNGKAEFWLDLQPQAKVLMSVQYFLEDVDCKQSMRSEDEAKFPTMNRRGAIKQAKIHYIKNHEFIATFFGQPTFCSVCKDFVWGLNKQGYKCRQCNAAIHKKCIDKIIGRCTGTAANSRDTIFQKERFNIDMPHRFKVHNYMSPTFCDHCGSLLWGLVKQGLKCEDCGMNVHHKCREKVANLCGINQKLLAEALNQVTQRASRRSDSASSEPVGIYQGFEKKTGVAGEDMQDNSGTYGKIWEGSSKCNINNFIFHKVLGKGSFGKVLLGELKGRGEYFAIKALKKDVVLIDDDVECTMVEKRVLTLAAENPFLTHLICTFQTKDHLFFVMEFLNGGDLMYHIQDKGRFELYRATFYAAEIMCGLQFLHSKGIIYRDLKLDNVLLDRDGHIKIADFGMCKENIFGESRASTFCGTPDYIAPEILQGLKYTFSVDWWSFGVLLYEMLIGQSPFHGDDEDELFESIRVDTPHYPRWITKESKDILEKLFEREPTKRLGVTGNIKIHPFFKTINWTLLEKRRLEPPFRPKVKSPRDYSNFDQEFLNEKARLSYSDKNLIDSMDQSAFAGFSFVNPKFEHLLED

[3] = Dissociation constant, pKa of the compound; type: physicochemical
[4] = target: Protein kinase C eta type (Homo sapiens, UniProt P24723); test: Inhibition of PKCeta by SPA
Protein kinase C eta type, sequence (P24723 whole entry): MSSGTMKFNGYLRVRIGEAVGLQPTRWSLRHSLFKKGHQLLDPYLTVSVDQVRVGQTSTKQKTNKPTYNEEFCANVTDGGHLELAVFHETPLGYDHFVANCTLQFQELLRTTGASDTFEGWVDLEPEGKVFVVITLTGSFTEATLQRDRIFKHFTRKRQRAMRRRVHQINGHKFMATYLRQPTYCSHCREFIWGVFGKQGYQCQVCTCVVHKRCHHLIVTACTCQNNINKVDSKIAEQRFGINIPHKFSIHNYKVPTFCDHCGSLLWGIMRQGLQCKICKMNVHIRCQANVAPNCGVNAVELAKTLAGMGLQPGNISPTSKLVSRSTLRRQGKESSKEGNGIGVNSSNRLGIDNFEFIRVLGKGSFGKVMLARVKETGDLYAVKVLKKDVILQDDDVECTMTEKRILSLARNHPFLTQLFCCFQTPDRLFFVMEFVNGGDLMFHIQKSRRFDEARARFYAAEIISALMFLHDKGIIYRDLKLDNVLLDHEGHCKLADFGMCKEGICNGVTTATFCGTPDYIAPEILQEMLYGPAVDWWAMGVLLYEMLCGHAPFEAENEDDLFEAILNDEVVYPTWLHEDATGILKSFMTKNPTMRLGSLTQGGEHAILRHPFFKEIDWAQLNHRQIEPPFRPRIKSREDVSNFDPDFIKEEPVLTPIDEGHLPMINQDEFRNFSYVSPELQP

[5] = target: T1, Protein kinase C epsilon type (Homo sapiens, UniProt Q02156); test: Inhibition of PKCepsilon by SPA
T1 sequence (Q02156 whole entry): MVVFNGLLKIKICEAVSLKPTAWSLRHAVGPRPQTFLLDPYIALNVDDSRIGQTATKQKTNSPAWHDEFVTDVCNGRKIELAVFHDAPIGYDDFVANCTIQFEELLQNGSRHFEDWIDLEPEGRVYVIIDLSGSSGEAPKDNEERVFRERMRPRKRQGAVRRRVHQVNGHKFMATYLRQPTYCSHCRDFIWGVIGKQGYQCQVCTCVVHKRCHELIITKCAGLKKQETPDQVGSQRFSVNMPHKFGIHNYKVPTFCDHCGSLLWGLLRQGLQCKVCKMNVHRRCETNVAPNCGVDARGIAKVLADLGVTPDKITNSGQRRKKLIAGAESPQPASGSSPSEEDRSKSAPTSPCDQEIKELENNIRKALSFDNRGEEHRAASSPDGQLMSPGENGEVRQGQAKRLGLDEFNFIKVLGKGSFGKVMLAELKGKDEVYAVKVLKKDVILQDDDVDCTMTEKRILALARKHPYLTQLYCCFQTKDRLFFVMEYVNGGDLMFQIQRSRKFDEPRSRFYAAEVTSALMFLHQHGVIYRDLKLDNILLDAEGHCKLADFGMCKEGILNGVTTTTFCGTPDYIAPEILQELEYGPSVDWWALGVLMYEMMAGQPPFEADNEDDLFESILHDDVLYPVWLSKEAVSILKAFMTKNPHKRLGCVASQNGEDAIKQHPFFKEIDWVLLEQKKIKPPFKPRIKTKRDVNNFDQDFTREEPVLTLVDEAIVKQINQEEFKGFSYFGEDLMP

[6] = target: Protein kinase C theta type (Homo sapiens, UniProt Q04759); test: Inhibition of PKCtheta by SPA
Protein kinase C theta type, sequence (Q04759 whole entry): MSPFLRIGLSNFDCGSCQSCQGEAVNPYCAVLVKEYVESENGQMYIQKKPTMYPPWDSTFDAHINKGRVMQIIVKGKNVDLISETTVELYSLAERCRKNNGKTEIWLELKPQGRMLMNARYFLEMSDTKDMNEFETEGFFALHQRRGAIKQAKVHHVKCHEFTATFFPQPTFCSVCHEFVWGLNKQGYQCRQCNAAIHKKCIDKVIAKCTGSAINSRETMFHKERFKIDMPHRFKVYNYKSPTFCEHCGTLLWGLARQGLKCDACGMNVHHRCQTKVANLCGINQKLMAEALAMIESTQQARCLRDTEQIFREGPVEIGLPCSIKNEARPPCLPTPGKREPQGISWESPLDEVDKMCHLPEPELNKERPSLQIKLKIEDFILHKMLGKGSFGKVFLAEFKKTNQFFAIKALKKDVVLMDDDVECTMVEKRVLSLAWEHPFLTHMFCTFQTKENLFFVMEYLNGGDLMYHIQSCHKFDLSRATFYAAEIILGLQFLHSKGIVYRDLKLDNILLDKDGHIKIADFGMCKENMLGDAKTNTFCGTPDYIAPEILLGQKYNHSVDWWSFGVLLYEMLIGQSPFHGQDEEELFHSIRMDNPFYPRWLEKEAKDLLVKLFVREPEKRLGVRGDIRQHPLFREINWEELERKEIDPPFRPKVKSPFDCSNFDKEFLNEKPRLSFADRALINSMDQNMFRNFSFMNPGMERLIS

[7] = target: Protein kinase C alpha type (Homo sapiens, UniProt P17252); test: Inhibition of PKCalpha by SPA
cells [8] = details: Homo sapiens, Jurkat
[9] = target: Tyrosine-protein kinase JAK1 (Homo sapiens, UniProt P23458); test: Inhibition of human recombinant JAK1
[10] = target: ALK tyrosine kinase receptor (Homo sapiens, UniProt Q9UM73); test: Inhibition of human recombinant Alk
ALK tyrosine kinase receptor, sequence (Q9UM73 whole entry): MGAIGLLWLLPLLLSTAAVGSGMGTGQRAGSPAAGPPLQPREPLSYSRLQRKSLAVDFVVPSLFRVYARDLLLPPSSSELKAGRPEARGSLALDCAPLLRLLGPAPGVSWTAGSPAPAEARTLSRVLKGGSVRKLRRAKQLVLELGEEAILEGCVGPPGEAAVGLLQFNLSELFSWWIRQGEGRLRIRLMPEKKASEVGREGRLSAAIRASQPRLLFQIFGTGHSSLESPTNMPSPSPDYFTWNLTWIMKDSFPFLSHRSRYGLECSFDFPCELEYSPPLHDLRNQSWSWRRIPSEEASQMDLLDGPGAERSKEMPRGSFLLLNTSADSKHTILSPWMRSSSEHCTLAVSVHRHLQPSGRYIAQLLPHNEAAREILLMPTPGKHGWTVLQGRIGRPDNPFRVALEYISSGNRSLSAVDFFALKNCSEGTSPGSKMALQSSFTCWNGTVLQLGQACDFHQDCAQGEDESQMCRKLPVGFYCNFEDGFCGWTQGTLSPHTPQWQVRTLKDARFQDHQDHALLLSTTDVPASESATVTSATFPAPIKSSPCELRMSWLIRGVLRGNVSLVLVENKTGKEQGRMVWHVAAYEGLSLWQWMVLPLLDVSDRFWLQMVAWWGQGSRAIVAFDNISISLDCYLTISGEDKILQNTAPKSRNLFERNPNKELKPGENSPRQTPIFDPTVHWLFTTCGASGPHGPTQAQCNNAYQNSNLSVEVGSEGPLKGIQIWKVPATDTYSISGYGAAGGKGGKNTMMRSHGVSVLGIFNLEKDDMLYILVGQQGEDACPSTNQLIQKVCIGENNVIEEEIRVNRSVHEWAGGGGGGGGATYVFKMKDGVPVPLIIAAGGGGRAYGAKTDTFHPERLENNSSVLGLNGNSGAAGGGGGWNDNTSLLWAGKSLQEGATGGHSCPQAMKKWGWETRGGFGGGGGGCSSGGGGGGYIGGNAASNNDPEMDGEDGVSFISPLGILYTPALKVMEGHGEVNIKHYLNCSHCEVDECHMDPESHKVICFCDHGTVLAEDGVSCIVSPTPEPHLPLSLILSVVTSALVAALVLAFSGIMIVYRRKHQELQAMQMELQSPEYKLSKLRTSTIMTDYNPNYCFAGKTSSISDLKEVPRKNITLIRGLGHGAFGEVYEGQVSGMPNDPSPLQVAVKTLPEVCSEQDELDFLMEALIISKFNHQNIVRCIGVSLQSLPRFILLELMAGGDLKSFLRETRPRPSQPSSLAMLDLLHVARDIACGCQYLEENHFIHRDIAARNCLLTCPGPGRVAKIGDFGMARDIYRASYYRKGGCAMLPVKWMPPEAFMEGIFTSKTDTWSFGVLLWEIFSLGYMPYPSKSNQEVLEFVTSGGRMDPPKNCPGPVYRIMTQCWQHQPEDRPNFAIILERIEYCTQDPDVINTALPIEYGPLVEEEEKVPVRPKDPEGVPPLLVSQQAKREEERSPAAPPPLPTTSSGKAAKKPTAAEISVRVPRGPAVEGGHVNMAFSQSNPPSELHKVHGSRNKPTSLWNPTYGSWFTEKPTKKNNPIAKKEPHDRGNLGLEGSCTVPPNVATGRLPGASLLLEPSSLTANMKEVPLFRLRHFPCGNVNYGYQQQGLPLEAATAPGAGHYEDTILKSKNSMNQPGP

[11] = target: Protein kinase C zeta type (Homo sapiens, UniProt Q05513); test: Inhibition of PKCzeta by SPA
Splenocyte = test: cells; details: Mus musculus, BALB/c
[12] = target: Mast/stem cell growth factor receptor Kit (Homo sapiens, UniProt P10721); test: Inhibition of human recombinant Kit
[13] = Clearance in OFA rat at 5 mg/kg, iv; type: ADME, organism-based; set-up: dose 5 mg/kg, route intravenous; details: in vivo
Outline: (§1)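 Rats dosed either 5 mg/kg iv in 75% saline (0.9%)-25% PEG400 or 20 mg/kg po in 75% water-25% PEG400. OFA or Lewis rats were used depending on the compound. Values are averages of three animals. AUC is extrapolated to infinity. Oral bioavailability (F) comes from the po and iv exposures.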

[14] = target: Phosphatidylinositol 4,5-bisphosphate 3-kinase catalytic subunit delta isoform (Homo sapiens, UniProt O00329); test: Inhibition of human recombinant PI3Kdelta
[15] = target: Vascular endothelial growth factor receptor 2 (Homo sapiens, UniProt P35968); test: Inhibition of human recombinant KDR
[16] = target: Tyrosine-protein kinase ABL1 (Homo sapiens, UniProt P00519); test: Inhibition of human recombinant Abl
[17] = target: Rho-associated protein kinase 2 (Homo sapiens, UniProt O75116); test: Inhibition of human recombinant ROCK2
[18] = target: Tyrosine-protein kinase Lck (Homo sapiens, UniProt P06239); test: Inhibition of human recombinant Lck
Rattus norvegicus [19] = species on record: Rattus norvegicus; test: Prolongation of allograft survival in rat heterotropic heart transplant model; type: functional, organism-based
[20] = target: Tyrosine-protein kinase BTK (Homo sapiens, UniProt Q06187); test: Inhibition of human recombinant Btk
[21] = target: Phosphatidylinositol 4,5-bisphosphate 3-kinase catalytic subunit alpha isoform (Homo sapiens, UniProt P42336); test: Inhibition of human recombinant PI3Kalpha
[22] = target: Insulin-like growth factor 1 receptor (Homo sapiens, UniProt P08069); test: Inhibition of human recombinant IGF1R
[23] = target: Vascular endothelial growth factor receptor 3 (Homo sapiens, UniProt P35916); test: Inhibition of human recombinant Flt4
[24] = target: Phosphatidylinositol 4,5-bisphosphate 3-kinase catalytic subunit gamma isoform (Homo sapiens, UniProt P48736); test: Inhibition of human recombinant PI3Kgamma
[25] = AUC (0 to infinity) in OFA rat at 20 mg/kg, po; type: ADME, organism-based; set-up: dose 20 mg/kg, route oral, time infinity; details: plasma; outline: as §1
[26] = Cmax in OFA rat at 20 mg/kg, po; type: ADME, organism-based; set-up: dose 20 mg/kg, route oral; details: in vivo; outline: as §1
[27] = target: RAC-alpha serine/threonine-protein kinase (Homo sapiens, UniProt P31749); test: Inhibition of human recombinant Akt1
Rattus norvegicus [28] = species on record: Rattus norvegicus; test: Immunosuppressive activity in rat localized graft-versus-host model; type: functional, organism-based
[29] = AUC (0 to infinity) in OFA rat at 5 mg/kg, iv; type: ADME, organism-based; set-up: time infinity, dose 5 mg/kg, route intravenous; details: plasma; outline: as §1
cells [30] = details: Homo sapiens, Splenocyte
[31] = target: Glycogen synthase kinase-3 beta (Homo sapiens, UniProt P49841); test: Inhibition of human recombinant GSK3-beta
[32] = target: Tyrosine-protein kinase JAK3 (Homo sapiens, UniProt P52333); test: Inhibition of human recombinant JAK3
[33] = target: Tyrosine-protein kinase JAK2 (Homo sapiens, UniProt O60674); test: Inhibition of human recombinant JAK2
[34] = Volume of distribution at steady state in OFA rat at 5 mg/kg, iv; type: ADME, organism-based; set-up: dose 5 mg/kg, route intravenous; details: in vivo, read-out: Vdss; outline: as §1
[35] = target: Proto-oncogene tyrosine-protein kinase receptor Ret (Homo sapiens, UniProt P07949); test: Inhibition of human recombinant Ret
[36] = target: Mitogen-activated protein kinase 10 (Homo sapiens, UniProt P53779); test: Inhibition of human recombinant JNK3
[37] = target: Tyrosine-protein kinase HCK (Homo sapiens, UniProt P08631); test: Inhibition of human recombinant Hck
Cynomolgus monkey = test: Prolongation of allograft survival in cynomolgus monkey renal allograft model; type: functional, organism-based; details: Macaca fascicularis
[38] = target: Hepatocyte growth factor receptor (Homo sapiens, UniProt P08581); test: Inhibition of human recombinant Met
[39] = Inhibition of human recombinant PKA
[40] = target: Tyrosine-protein kinase receptor UFO (Homo sapiens, UniProt P30530); test: Inhibition of human recombinant Axl
[41] = target: Serine/threonine-protein kinase PAK 2 (Homo sapiens, UniProt Q13177); test: Inhibition of human recombinant PAK2
[42] = target: Tyrosine-protein kinase SYK (Homo sapiens, UniProt P43405); test: Inhibition of human recombinant Syk
[43] = target: Mitogen-activated protein kinase 9 (Homo sapiens, UniProt P45984); test: Inhibition of human recombinant JNK2
[44] = target: Mitogen-activated protein kinase 14 (Homo sapiens, UniProt Q16539); test: Inhibition of human recombinant p38alpha
[45] = target: Receptor tyrosine-protein kinase erbB-2 (Homo sapiens, UniProt P04626); test: Inhibition of human recombinant HER2
[46] = target: Mitogen-activated protein kinase 8 (Homo sapiens, UniProt P45983); test: Inhibition of human recombinant JNK1
[47] = target: Rho-associated protein kinase 1 (Homo sapiens, UniProt Q13464); test: Inhibition of human recombinant ROCK1
[48] = target: Cyclin-dependent kinase 2/cyclin A (Homo sapiens, UniProt P24941); test: Inhibition of human recombinant CDK2/cyclin A; type: protein-complex assay
[49] = target: Tyrosine-protein kinase Fyn (Homo sapiens, UniProt P06241); test: Inhibition of human recombinant Fyn
Focal adhesion kinase 1 = Focal adhesion kinase 1 (Homo sapiens, UniProt Q05397); test: Inhibition of human recombinant FAK
[50] = Tmax in OFA rat at 20 mg/kg, po; type: ADME, organism-based; set-up: dose 20 mg/kg, route oral; details: in vivo; outline: as §1
[51] = target: Tyrosine-protein kinase ZAP-70 (Homo sapiens, UniProt P43403); test: Inhibition of human recombinant ZAP70
Ephrin type-B receptor 4 = Ephrin type-B receptor 4 (Homo sapiens, UniProt P54760); test: Inhibition of human recombinant EphB4
[52] = target: Phosphatidylinositol 4,5-bisphosphate 3-kinase catalytic subunit beta isoform (Homo sapiens, UniProt P42338); test: Inhibition of human recombinant PI3Kbeta
[53] = Elimination half life in OFA rat at 5 mg/kg, iv; type: ADME, organism-based; set-up: dose 5 mg/kg, route intravenous; details: in vivo, read-out: beta t1/2 (converted); outline: as §1
[54] = Oral bioavailability in OFA rat at 20 mg/kg, po; type: ADME, organism-based; details: in vivo; outline: as §1
cells [55] = details: Mus musculus, CBA, Bone marrow cell

Compound: CN(C)CCCn1cc(C2=C(c3c[nH]c4ccccc34)C(=O)NC2=O)c2ccccc21 [GF-109203]
IC50 [1]: 1.6 nM
IC50 [2]: 8.7 nM
IC50 [4]: 10 nM
IC50 [5]: 6.6 nM
IC50 [6]: 6.7 nM
IC50 [7]: 2.3 nM

Compound: CN(C)CCCn1cc(C2=C(c3n[nH]c4ccccc34)C(=O)NC2=O)c2ccccc21
IC50 [1]: > 315 nM
IC50 [2]: > 315 nM
IC50 [4]: > 315 nM
IC50 [5]: > 315 nM
IC50 [6]: > 315 nM
IC50 [7]: > 315 nM

Compound: CN(C)CCCn1cc(C2=C(c3cccc4ccccc34)C(=O)NC2=O)c2ccccc21
IC50 [1]: 60 nM
IC50 [2]: 207 nM
IC50 [4]: 349 nM
IC50 [5]: > 315 nM
IC50 [6]: 165 nM
IC50 [7]: 98 nM

The next lines start with results.

IC50 [1]: 36 nM
IC50 [2]: 97 nM
pKa [3]: 7.5
IC50 [4]: 36 nM
IC50 [5]: 59 nM
IC50 [6]: 76 nM
IC50 [7]: 7.1 nM
IC50 (cells [8]): 277 nM
Compound: CN1CCN(c2cccc(C3=C(c4c[nH]c5ccccc45)C(=O)NC3=O)c2)CC1

IC50 [9]: 7300 nM
IC50 [10]: > 10000 nM
IC50 [2]: 1.3 nM
IC50 [11]: 5400 nM
IC50 (Splenocyte): 128 nM
IC50 [12]: > 10000 nM
clearance [13]: 51.2 mL/min/kg
IC50 [14]: > 10000 nM
IC50 [15]: 3900 nM
pKa [3]: 7.4
IC50 [16]: 3300 nM
IC50 [17]: > 10000 nM
IC50 [18]: > 10000 nM
IC50 [20]: > 10000 nM
IC50 [4]: 6.1 nM
IC50 [21]: > 10000 nM
IC50 [22]: > 10000 nM
IC50 [23]: 4600 nM
IC50 [24]: > 10000 nM
AUC(0-inf) [25]: 2210 ng·h/mL
Cmax [26]: 622 ng/mL
IC50 [5]: 6.2 nM
IC50 [27]: > 10000 nM
AUC(0-inf) [29]: 1630 ng·h/mL
IC50 (cells [30]): 34 nM
IC50 [31]: 870 nM
IC50 [32]: 1500 nM
IC50 [33]: > 10000 nM
Vd [34]: 6.5 L/kg
IC50 [35]: > 10000 nM
IC50 [36]: > 10000 nM
IC50 [37]: > 10000 nM
IC50 [38]: > 10000 nM
IC50 [39]: 3400 nM
IC50 [40]: 9100 nM
IC50 [41]: > 10000 nM
IC50 [42]: > 10000 nM
IC50 [43]: > 10000 nM
IC50 [44]: > 10000 nM
IC50 [45]: > 10000 nM
IC50 [46]: > 10000 nM
IC50 [6]: 1 nM
IC50 [47]: > 10000 nM
IC50 [48]: 2300 nM
IC50 [49]: 5500 nM
IC50 (Focal adhesion kinase 1): 8300 nM
Tmax [50]: 0.5 h
IC50 [51]: > 10000 nM
IC50 (Ephrin type-B receptor 4): > 10000 nM
IC50 [52]: > 10000 nM
IC50 (cells [8]): 54 nM
half-life [53]: 3.2 h
bioavailability [54]: 34%
IC50 (cells [55]): 3700 nM
Compound: CN1CCN(c2nc(C3=C(c4c[nH]c5ccccc45)C(=O)NC3=O)c3ccccc3n2)CC1 [SOTRASTAURIN]
Activity (Rattus norvegicus [19]): Active
Activity (Rattus norvegicus [28]): Active
Activity (Cynomolgus monkey): Active
